What was measured:
PANC-1 = assay: Antiproliferative activity against human PANC1 cells after 48 hrs by MTT assay; assay type: functional, cell-based; settings: PANC-1, 48 h
A-375 = assay: Antiproliferative activity against human A375 cells after 48 hrs by MTT assay; assay type: functional, cell-based; settings: A-375, 48 h
[1] = Antiproliferative activity against human ECV304 cells after 48 hrs by MTT assay; assay type: cell-based; settings: ECV-304, 48 h
In short: (§1)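 Cells in exponential growth harvested and seeded at 1 ×10⁴ cells/well, incubated 24 h at 37 °C, then exposed to a range of compound concentrations for 48 h. Viability read by MTT; IC₅₀ derived from dose-dependent growth inhibition.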

HeLa = assay: Antiproliferative activity against human HeLa cells after 48 hrs by MTT assay; assay type: functional, cell-based
HT-29 = assay: Antiproliferative activity against human HT-29 cells after 48 hrs by MTT assay; assay type: functional, cell-based; settings: HT-29, 48 h
SMMC-7721 = assay: Antiproliferative activity against human SMMC7721 cells after 48 hrs by MTT assay; assay type: functional, cell-based; settings: SMMC-7721, 48 h
MCF7 = assay: Antiproliferative activity against human MCF7 cells after 48 hrs by MTT assay; assay type: functional, cell-based; settings: MCF7, 48 h
Caco-2 = assay: Antiproliferative activity against human Caco-2 cells after 48 hrs by MTT assay; assay type: functional, cell-based; settings: Caco-2, 48 h; in short: as §1
A549 = assay: Antiproliferative activity against human A549 cells after 48 hrs by MTT assay; assay type: functional, cell-based; settings: A549, 48 h; in short: as §1
A-431 = assay: Antiproliferative activity against human A431 cells abnormally expressing EGFR after 48 hrs by MTT assay; assay type: functional, cell-based; settings: A-431, 48 h; in short: as §1
HEK293 = assay: Antiproliferative activity against human HEK293 cells overexpressing EGFR after 48 hrs by MTT assay; assay type: cell-based; settings: HEK293, 48 h; in short: as §1

Row | Structure (SMILES) | IC50 (PANC-1) [µM] | IC50 (A-375) [µM] | IC50 [1] [µM] | IC50 (HeLa) [µM] | IC50 (HT-29) [µM] | IC50 (SMMC-7721) [µM] | IC50 (MCF7) [µM] | IC50 (Caco-2) [µM] | IC50 (A549) [µM] | IC50 (A-431) [µM] | IC50 (HEK293) [µM]
1 | CNC(=O)c1ccc(OC)c(O)c1-c1c(C(=O)NC)ccc(OC)c1OCC(=O)Nc1ccc(F)c(Cl)c1 | 191 | 217 | 72.2 | 53.4 | 214 | 109 | 109 | 20.3 | 73.5 |  | 
2 | COC(=O)c1cc(OC(=O)c2ccc(OC)c(O)c2)c(OC)cc1CCNc1ccc(F)c(Cl)c1 |  |  | 61 |  |  |  |  |  | 180 |  | 
3 | COC(=O)c1cc(OC(=O)c2cc(O)c(OC)cc2CCN(C)C)ccc1OC |  |  |  |  |  |  |  | 3100 | 111 |  | 
4 | COC(=O)c1cc(OC(=O)c2ccc(OC)c(O)c2)c(OC)cc1CCN(C)C |  |  |  |  |  |  |  | 110 | 453 |  | 
5 | CNC(=O)c1ccc(OC)c(OCCN2CCOCC2)c1-c1c(C(=O)NC)ccc(OC)c1OCC(=O)Nc1ccc(F)c(Cl)c1 | 110 | 25.1 |  | 100 | 44.7 | 194 | 60.4 | 3310 | 194 |  | 
6 | COC(=O)c1cc(OC(=O)c2ccc(OC)c(O)c2)c(OC)cc1CCN1CCOCC1 |  |  | 2.67 |  |  |  |  | 52.5 | 158 |  | 
7 | CNC(=O)c1ccc(OC)c(O)c1-c1c(C(=O)NC)ccc(OC)c1OCCN1CCOCC1 | 166 | 174 | 1360 | 415 | 122 | 78.2 | 83.7 | 75.9 | 259 | 75.9 | 116
8 | CNC(=O)c1ccc(OC)c(OCCN(C)C)c1-c1c(C(=O)NC)ccc(OC)c1OCC(=O)Nc1ccc(F)c(Cl)c1 | 159 | 242 | 57.2 | 117 | 133 | 124 | 123 | 167 | 241 |  | 
9 | CNC(=O)c1ccc(OC)c(O)c1-c1c(C(=O)NC)ccc(OC)c1O | 217 | 106 | 113 | 97.6 | 200 | 95.7 |  | 104 | 64.7 | 104 | 88
10 | CNC(=O)c1ccc(OC)c(OCCN2CCNCC2)c1-c1c(C(=O)NC)ccc(OC)c1OCC(=O)Nc1ccc(F)c(Cl)c1 |  |  |  |  | 47.2 | 126 |  |  |  |  | 
11 | COc1ccc2c(=O)oc3c(OC)cc(CCN(C)C)c4c(=O)oc1c2c34 [TASPINE] |  |  | 22.3 |  |  |  |  | 153 | 4.18 | 11.2 | 16
